# Laboratory results as given in ChEMBL document CHEMBL3856239, “Synthesis and Antiobesity Properties of 6-(4-Chlorophenyl)-3-(4-((3,3-difluoro-1-hydroxycyclobutyl)methoxy)-3-methoxyphenyl)thieno[3,2-d]pyrimidin-4(3H)-one (BMS-814580): A Highly Efficacious Melanin Concentrating Hormone Receptor 1 (MCHR1) Inhibitor” (J Med Chem, 2016).
# Columns and labels:
# [1] = Solubility of the compound in phosphate buffer at pH 6.4; format: physicochemical
# Outline: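 Solubility of parent compounds and prodrugs measured in 50 mM phosphate buffer, pH 6.4.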
# [2] = tested on: Rattus norvegicus; test: Antiobesity activity in DIO Sprague-Dawley rat model assessed as reduction in body weight at 0.03 mg/kg, po qd for 28 days relative to vehicle control; format: functional; design: scale not given: the % may be the effect or the level left
# Outline: (§1)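 Obese male SD rats on diet-induced obesity, 8/group, dosed orally once daily for 28 days with phosphate prodrug (0.03–3 mg/kg parent) in 14% propylene glycol/1% Tween/85% water; rimonabant 10 mg/kg control; pair-fed groups matched to 1 and 3 mg/kg intake; body weight and food measured daily, % change versus vehicle.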
# [3] = tested on: Rattus norvegicus; test: Antiobesity activity in DIO Sprague-Dawley rat model assessed as reduction in body weight at 0.1 mg/kg, po qd for 28 days relative to vehicle control; format: functional; design: scale not given: the % may be the effect or the level left; outline: as §1
# [4] = tested on: Rattus norvegicus; test: Antiobesity activity in DIO Sprague-Dawley rat model assessed as reduction in body weight at 0.3 mg/kg, po qd for 28 days relative to vehicle control; format: functional; design: scale not given: the % may be the effect or the level left; outline: as §1
# [5] = tested on: Rattus norvegicus; test: Antiobesity activity in DIO Sprague-Dawley rat model assessed as reduction in body weight at 1 mg/kg, po qd for 28 days relative to vehicle control; format: functional; design: scale not given: the % may be the effect or the level left; outline: as §1
# [6] = tested on: Rattus norvegicus; test: Antiobesity activity in DIO Sprague-Dawley rat model assessed as reduction in body weight at 3 mg/kg, po qd for 28 days relative to vehicle control; format: functional; design: scale not given: the % may be the effect or the level left; outline: as §1
# [7] = Cmax in dog at 10 mg/kg, po; format: ADME, organism-based, Canis lupus familiaris; design: dose 10 mg/kg, route oral; conditions: in vivo
# Outline: (§2)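 Rats, dogs and cynomolgus monkeys, n = 3: parent 1 mg/kg i.v. in PEG400:DMAC:water (70:5:25), or phosphate prodrug 10 mg/kg oral in Methocel:Tween80:water (0.5:0.1:99.4); plasma parent compound, Cmax, Tmax, AUC0-∞, half-life, clearance, Vss and bioavailability derived.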
# [8] = tested on: Rattus norvegicus; test: Antiobesity activity in DIO Sprague-Dawley rat model assessed as reduction in caloric intake at 0.03 mg/kg, po qd for 28 days relative to vehicle control; format: functional; design: scale not given: the % may be the effect or the level left; outline: as §1
# [9] = tested on: Rattus norvegicus; test: Antiobesity activity in DIO Sprague-Dawley rat model assessed as reduction in caloric intake at 0.1 mg/kg, po qd for 28 days relative to vehicle control; format: functional; design: scale not given: the % may be the effect or the level left; outline: as §1
# [10] = tested on: Rattus norvegicus; test: Antiobesity activity in DIO Sprague-Dawley rat model assessed as reduction in caloric intake at 0.3 mg/kg, po qd for 28 days relative to vehicle control; format: functional; design: scale not given: the % may be the effect or the level left; outline: as §1
# [11] = tested on: Rattus norvegicus; test: Antiobesity activity in DIO Sprague-Dawley rat model assessed as reduction in caloric intake at 1 mg/kg, po qd for 28 days relative to vehicle control; format: functional; design: scale not given: the % may be the effect or the level left; outline: as §1
# [12] = tested on: Rattus norvegicus; test: Antiobesity activity in DIO Sprague-Dawley rat model assessed as reduction in caloric intake at 3 mg/kg, po qd for 28 days relative to vehicle control; format: functional; design: scale not given: the % may be the effect or the level left; outline: as §1
# [13] = Plasma concentration in DIO Sprague-Dawley rat assessed as parent compound level at 0.3 mg/kg, po for 28 days measured after 2 hrs; format: ADME, organism-based
# Outline: (§3)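 Obese male DIO SD rats, 8/group, dosed orally once daily for 28 days with phosphate prodrug at 0.03–3 mg/kg. Vehicle 14% propylene glycol/1% Tween/85% water. Body weight and food intake recorded daily. Parent plasma levels at 2 and 24 h; prodrug detection limit <2 nM. Histopathology for biliary toxicity at study end.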
# [14] = Plasma concentration in DIO Sprague-Dawley rat assessed as parent compound level at 3 mg/kg, po for 28 days measured after 2 hrs; format: ADME, organism-based; outline: as §3
# [15] = Plasma concentration in DIO Sprague-Dawley rat assessed as parent compound level at 0.3 mg/kg, po for 28 days measured after 24 hrs; format: ADME, organism-based; outline: as §3
# [16] = tested on: Rattus norvegicus; test: Toxicity in DIO Sprague-Dawley rat assessed as biliary lesion at 0.03 to 3 mg/kg, po administered once daily for 28 days by histophalogy analysis; format: organism-based; conditions: in vivo, 672 h; outline: as §3
# [17] = tested on: Rattus norvegicus; test: Antiobesity activity in once daily orally dosed DIO Sprague-Dawley rat model assessed as reduction in caloric measured after 28 days relative to vehicle control; format: functional, organism-based; outline: as §1
# [18] = target: Melanin-concentrating hormone receptor 1 (Homo sapiens, UniProt Q99705); test: Binding affinity to MCHR1 (unknown origin)
# [19] = Protein binding in DIO rat plasma assessed as unbound fraction; format: ADME, cell-free
# Outline: (§4)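 Plasma protein binding reported as % free drug in rat, DIO rat, dog, cynomolgus monkey, rabbit and human plasma.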
# [20] = Protein binding in dog plasma assessed as unbound fraction; format: ADME, cell-free, Canis lupus familiaris; outline: as §4
# [21] = Protein binding in cynomolgus monkey plasma assessed as unbound fraction; format: ADME, cell-free, Macaca fascicularis; outline: as §4
# [22] = Protein binding in rabbit plasma assessed as unbound fraction; format: ADME, cell-free, Oryctolagus cuniculus; outline: as §4
# [23] = Cmax in rat at 10 mg/kg, po; format: ADME, organism-based; design: dose 10 mg/kg, route oral; conditions: in vivo; outline: as §2
# [24] = Cmax in cynomolgus monkey at 10 mg/kg, po; format: ADME, organism-based, Macaca fascicularis; design: dose 10 mg/kg, route oral; conditions: in vivo; outline: as §2
# [25] = Tmax in rat at 10 mg/kg, po; format: ADME, organism-based; conditions: in vivo
# Outline: (§5)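 Full PK in rat, dog and cynomolgus monkey. Oral arm: phosphate prodrug at 10 mg/kg parent-equivalent in Methocel:Tween80:water (0.5:0.1:99.4). Intravenous arm: parent at 1 mg/kg in PEG400:DMAC:water (70:5:25). n = 3 per species; individual Tmax values reported for dog and monkey.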
# [26] = Tmax in dog at 10 mg/kg, po; format: ADME, organism-based, Canis lupus familiaris; conditions: in vivo; outline: as §5
# [27] = Tmax in cynomolgus monkey at 10 mg/kg, po; format: ADME, organism-based, Macaca fascicularis; conditions: in vivo; outline: as §5
# [28] = AUC in rat at 10 mg/kg, po; format: ADME, organism-based; conditions: in vivo; outline: as §2
# [29] = AUC in dog at 10 mg/kg, po; format: ADME, organism-based, Canis lupus familiaris; conditions: in vivo; outline: as §2
# [30] = AUC in cynomolgus monkey at 10 mg/kg, po; format: ADME, organism-based, Macaca fascicularis; conditions: in vivo; outline: as §2
# [31] = Oral bioavailability in rat at 10 mg/kg; format: ADME, organism-based; conditions: in vivo; outline: as §5
# [32] = Oral bioavailability in dog at 10 mg/kg; format: ADME, organism-based, Canis lupus familiaris; conditions: in vivo; outline: as §5
# [33] = Oral bioavailability in cynomolgus monkey at 10 mg/kg; format: ADME, organism-based, Macaca fascicularis; conditions: in vivo; outline: as §5
# [34] = tested on: Rattus norvegicus; test: Toxicity in rat assessed as hepatobiliary lesions up to 100 mg/kg administered for 30 days; format: organism-based; conditions: in vivo, 720 h
# Outline: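 Rats dosed daily with the phosphate prodrug for 30 days at up to 100 mg/kg; hepatobiliary lesions examined.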
# [35] = Plasma concentration in DIO Sprague-Dawley rat assessed as parent compound level at 3 mg/kg, po for 28 days measured after 24 hrs
# Melanin-concentrating hormone receptor 1, sequence (Q99705 whole entry): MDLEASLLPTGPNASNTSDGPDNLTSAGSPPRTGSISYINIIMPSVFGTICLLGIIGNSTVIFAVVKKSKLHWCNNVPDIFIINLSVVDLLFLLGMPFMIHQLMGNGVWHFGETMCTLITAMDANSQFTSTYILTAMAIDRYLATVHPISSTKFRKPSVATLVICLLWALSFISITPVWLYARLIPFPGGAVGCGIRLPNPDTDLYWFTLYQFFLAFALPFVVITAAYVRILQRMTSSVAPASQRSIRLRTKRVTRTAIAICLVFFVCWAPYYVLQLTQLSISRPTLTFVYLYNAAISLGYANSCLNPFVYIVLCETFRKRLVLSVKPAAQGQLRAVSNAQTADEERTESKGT
structure (smiles),measurement,setting,value
COc1cc(-n2cnc3cc(-c4ccc(Cl)cc4)sc3c2=O)ccc1OCC1(OP(=O)(O)O)CC(F)(F)C1,solubility,[1],4 µg/mL
same,Activity,[2],1.7%
same,Activity,[3],3.2%
same,Activity,[4],5%
same,Activity,[5],6.6%
same,Activity,[6],7.8%
same,Cmax,[7],1200 nM
same,Activity,[8],6.5%
same,Activity,[9],10.5%
same,Activity,[10],12.8%
same,Activity,[11],14.5%
same,Activity,[12],14.7%
same,concentration at 2 h,[13],2000 nM
same,concentration at 2 h,[14],13500 nM
same,concentration at 24 h,[15],1200 nM
same,Activity,[16],Non-Toxic
same,inhibition,[17],Dose-dependent effect
same,Ki,[18],2920 nM
same,Fu,[19],0.1%
same,Fu,[20],0.3%
same,Fu,[21],0.4%
same,Fu,[22],0.2%
same,Cmax,[23],4000 nM
same,Cmax,[24],1200 nM
same,Tmax,[25],6.7 h
same,Tmax,[26],9.3 h
same,Tmax,[27],10.7 h
same,AUC,[28],107 µM·h
same,AUC,[29],15.3 µM·h
same,AUC,[30],87 µM·h
same,bioavailability,[31],54%
same,bioavailability,[32],33%
same,bioavailability,[33],46%
same,Activity,[34],Non-Toxic
same,concentration at 24 h,[35],14400 nM
